Experimental data taken from paper PMC8911528 (Organic & biomolecular chemistry, 2021).

Assays:
[1] = biological target: T1, SF3B subunit of the spliceosome (Homo sapiens, UniProt O75533+Q7RTV0); conditions: cited from earlier work
human cells = conditions: cited from earlier work
[2] = biological target: T1, SF3B subunit of the spliceosome; test: In vitro splicing assay; assay type: biochemical; conditions: for reduction in splicing inhibitory potency compared to herboxidiene: relative to herboxidiene
Method in brief: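 Radiolabeled RNA splicing substrate incubated in human cell nuclear extract with a dose range of test compound or DMSO control. RNA resolved by denaturing PAGE and bands quantified by phosphorimaging. Splicing efficiency is mRNA over total substrate RNA, normalised to DMSO. IC50 (half-maximal reduction of splicing versus DMSO) is from nonlinear regression, [inhibitor] vs normalised response, on three independent measurements, with 95% confidence intervals.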

WI-38 = conditions: human normal fibroblast cell line WI-38; cited from earlier work

C6 desmethyl herboxidiene [Compound 8]
splicing inhibitory activity [1]: slightly lower splicing inhibitory activity
anticancer activity in human cells (human cells): slightly lower

C=C1CC[C@H](CC(=O)O)O[C@@H]1/C(C)=C/C=C/[C@@H](C)C[C@@]1(C)O[C@@H]1[C@H](C)[C@@H](OC)[C@@H](C)O [Compound 12, 2-((2R,6S)-6-((S,2E,4E)-7-((2R,3R)-3-((2R,3R,4R)-4-hydroxy-3-methoxypentan-2-yl)-2-methyloxiran-2-yl)-6-methylhepta-2,4-dien-2-yl)-5-methylenetetrahydro-2H-pyran-2-yl)acetic acid]
IC50 [2]: 400 nM

CO[C@H]([C@@H](C)[C@H]1O[C@]1(C)C[C@H](C)/C=C/C=C(\C)[C@H]1O[C@@H](CC(=O)O)CC[C@@H]1C)[C@@H](C)O [herboxidiene]
cell cycle arrest (WI-38): induces both G1 and G2/M cell cycle arrest

CO[C@H]([C@@H](C)[C@H]1O[C@]1(C)C[C@H](C)/C=C/C=C(\C)[C@H]1O[C@@H](CC(=O)O)CCC1(C)C)[C@@H](C)O [Compound 15, 2-((2R,6S)-6-((S,2E,4E)-7-((2R,3R)-3-((2R,3R,4R)-4-hydroxy-3-methoxypentan-2-yl)-2-methyloxiran-2-yl)-6-methylhepta-2,4-dien-2-yl)-5,5-dimethyltetrahydro-2H-pyran-2-yl)acetic acid]
reduction in splicing inhibitory potency compared to herboxidiene [2]: 3 fold

CO[C@H]([C@@H](C)[C@H]1O[C@]1(C)C[C@H](C)/C=C/C=C(\C)[C@H]1O[C@@H](CC(=O)O)CC[C@H]1C)[C@@H](C)O [Compound 13, 2-((2R,5R,6S)-6-((S,2E,4E)-7-((2R,3R)-3-((2R,3R,4R)-4-hydroxy-3-methoxypentan-2-yl)-2-methyloxiran-2-yl)-6-methylhepta-2,4-dien-2-yl)-5-methyltetrahydro-2H-pyran-2-yl)acetic acid]
IC50 [2]: 2500 nM
reduction in splicing inhibitory potency compared to herboxidiene [2]: about 6 fold

CO[C@H]([C@@H](C)[C@H]1O[C@]1(C)C[C@H](C)/C=C/C=C(\C)[C@H]1O[C@@H](CC(=O)O)CCC12CC2)[C@@H](C)O [Compound 14, 2-((4S,6R)-4-((S,2E,4E)-7-((2R,3R)-3-((2R,3R,4R)-4-hydroxy-3-methoxypentan-2-yl)-2-methyloxiran-2-yl)-6-methylhepta-2,4-dien-2-yl)-5-oxaspiro[2.5]octan-6-yl)acetic acid]
IC50 [2]: 5200 nM
loss of splicing inhibitory activity compared to gem-dimethyl derivative ([2]; relative to gem-dimethyl derivative 15): 5 fold

5(R)-hydroxy herboxidiene [Compound 6]
splicing inhibition relative to herboxidiene [1]: slightly lower splicing inhibition than herboxidiene
